Data set [1] can be described thus: Stability in mouse liver microsomes assessed as CYP450-mediated metabolism by measuring parent compound remaining at 1 uM measured after 60 mins in presence of NADPH generating system by LC-MS/MS analysis. The data set is classed as ADME. Particulars: 1 h. The gist of the method:
(§1)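 Liver microsomes from mouse or human, 0.2 mg/mL, with 1 μM compound (final) in 100 mM potassium phosphate at pH 7.4. Adding microsomes started the reaction; triplicates. After 60 min, quenched with 3 volumes of ice-cold acetonitrile containing internal standard.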
For orientation: Liver microsomes are a subcellular fraction often used to study metabolism.

Data set [2] deals with Cytochrome P450. Nature of the data set: Stability in human liver microsomes assessed as CYP450-mediated metabolism by measuring parent compound remaining at 1 uM measured after 60 mins in presence of NADPH generating system by LC-MS/MS analysis. In kind it is ADME. Particulars: 1 h. The gist of the method: as §1
Data set [3] in a line: Stability in mouse liver microsomes assessed as parent compound remaining at 1 uM measured after 60 mins in absence of NADPH by LC-MS/MS analysis. The data set is classed as ADME, Microsome. The following applies: liver microsomes, read-out: Stability. The gist of the method:
(§2)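 Cofactor-free control for cofactor-independent degradation. Mouse or human liver microsomes at 0.2 mg/mL, 1 μM compound (final), 100 mM potassium phosphate at pH 7.4, no NADPH regenerating system. Adding microsomes started the reaction; run in triplicate. Sampled at 60 min and quenched with three volumes of ice-cold acetonitrile spiked with internal standard.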

The nature of data set [4]: Stability in human liver microsomes assessed as parent compound remaining at 1 uM measured after 60 mins in absence of NADPH by LC-MS/MS analysis. In kind it is ADME, Microsome. The following applies: liver microsomes, read-out: Stability. The gist of the method: as §2

For the compound `COc1ccc(-c2c(C)nc3c(N4CC[C@@H](NS(=O)(=O)c5ccc(C)cc5)C4)cc(C)nn23)cc1OC`, the Parent compound remaining in data set [1] came out at 2%. In data set [2], the Stability is 29%. The remaining at 1 h, 1 µM in data set [3] and in data set [4] was > 95% throughout.
`COc1ccc(-c2c(C)nc3c(N4CC[C@@H](NS(=O)(=O)c5ccc(C(C)=O)cc5)C4)cc(C)nn23)cc1OC`: the Parent compound remaining in data set [1] is 5%. For the same compound, the Stability in data set [2] was 12%. The remaining at 1 h, 1 µM in data set [3] and in data set [4] was > 95% each time.
On to `COc1ccc(-c2c(C)nc3c(N4CC[C@@H](SC(C)=O)C4)cc(C)nn23)cc1OC`, for which the Parent compound remaining in data set [1] came to 8%. Moreover, the Stability in data set [2] was 11%. Further, the remaining at 1 h, 1 µM in data set [3] and in data set [4] was > 95% each time.
As for `CC(=O)N[C@@H]1CCN(c2cc(C)nn3c(-c4cccs4)c(C)nc23)C1`, the Parent compound remaining in data set [1] was found to be 28%. In addition, the Stability in data set [2] is 50%. Also, the remaining at 1 h, 1 µM in data set [3] and in data set [4] was > 95% in each case.
In the case of `COc1ccc(-c2c(C)nc3c(N4CC[C@@H](NC(=O)Nc5ccccc5)C4)cc(C)nn23)cc1OC`, the Parent compound remaining in data set [1] was 87%. Further, the Stability in data set [2] is on record as 90%. Further, the remaining at 1 h, 1 µM in data set [3] and in data set [4] was > 95% in each case.
Regarding `CCCCCC(=O)N[C@@H]1CCN(c2cc(C)nn3c(-c4ccc(OC)c(OC)c4)c(C)nc23)C1`, in data set [1], the Parent compound remaining is given as 52%. In addition, in data set [2], the Stability is given as 88%. The remaining at 1 h, 1 µM in data set [3] and in data set [4] was > 95% in each case.
Consider `COc1ccc(-c2c(C)nc3c(N4CC[C@@H](NS(=O)(=O)c5cccs5)C4)cc(C)nn23)cc1OC`, for which the Parent compound remaining in data set [1] is 78%. Further, the Stability in data set [2] was 95%. In addition, the remaining at 1 h, 1 µM in data set [3] and in data set [4] was > 95% each time.
As for `CSc1ccc(-c2c(C)nc3c(N4CC[C@@H](NC(C)=O)C4)cc(C)nn23)cc1`, in data set [1], the Parent compound remaining is given as 32%. The Stability in data set [2] is given as 84%. The remaining at 1 h, 1 µM in data set [3] and in data set [4] was > 95% each time.
Consider `CC(=O)N[C@@H]1CCN(c2cc(C)nn3c(-c4nccs4)c(C)nc23)C1`, for which the remaining at 1 h, 1 µM in data set [3] and in data set [4] was > 95% each time.
As for `CC(=O)N[C@@H]1CCN(c2cc(C)nn3c(-c4ccc(OC(F)(F)F)cc4)c(C)nc23)C1`, in data set [1], the Parent compound remaining was found to be 72%. Also, the Stability in data set [2] is on record as 114%. The remaining at 1 h, 1 µM in data set [3] and in data set [4] was > 95% throughout.
In the case of `COc1ccc(-c2c(C)nc3c(N4CC[C@@H](NC(=O)C(F)(F)F)C4)cc(C)nn23)cc1OC`, the Parent compound remaining in data set [1] worked out at 117%. Moreover, in data set [2], the Stability stood at 113%. Also, the remaining at 1 h, 1 µM in data set [3] and in data set [4] was > 95% throughout.
With `COc1ccc(-c2c(C)nc3c(N4CCC(F)(F)C4)cc(C)nn23)cc1OC`, the remaining at 1 h, 1 µM in data set [3] and in data set [4] was > 95% in each case.
On to `COc1ccc(-c2c(C)nc3c(N4CC[C@@H](NC(=O)OCc5ccccc5)C4)cc(C)nn23)cc1OC`, for which the remaining at 1 h, 1 µM in data set [3] and in data set [4] was > 95% throughout.
Turning to `COc1ccc(-c2c(C)nc3c(N4CC[C@@H](N=[N+]=[N-])C4)cc(C)nn23)cc1OC`, the remaining at 1 h, 1 µM in data set [3] and in data set [4] was > 95% in each case.
Consider `COc1ccc(-c2c(C)nc3c(N4CC[C@@H](NC(=O)c5ccccc5)C4)cc(C)nn23)cc1OC`, for which the remaining at 1 h, 1 µM in data set [3] and in data set [4] was > 95% in each case.
Consider `COc1ccc(-c2c(C)nc3c(N4CC[C@@H](NS(=O)(=O)c5ccc(NC(C)=O)cc5)C4)cc(C)nn23)cc1OC`, for which the remaining at 1 h, 1 µM in data set [3] and in data set [4] was > 95% throughout.
In the case of `COc1ccc(-c2cnc3c(N4CC[C@@H](NC(C)=O)C4)ccnn23)cc1OC`, in data set [1], the Parent compound remaining is 68%. In addition, the Stability in data set [2] was 92%. Moreover, the remaining at 1 h, 1 µM in data set [3] and in data set [4] was > 95% each time.
Take `COc1ccc(-c2c(C)nc3c(N4CC[C@@H](NS(N)(=O)=O)C4)cc(C)nn23)cc1OC`: the remaining at 1 h, 1 µM in data set [3] and in data set [4] was > 95% in each case.
Regarding `CC(=O)N[C@@H]1CCN(c2cc(C)nn3c(-c4cccc(S(=O)(=O)N(C)C)c4)c(C)nc23)C1`, the remaining at 1 h, 1 µM in data set [3] and in data set [4] was > 95% throughout.
As to `COc1ccc(-c2c(C)nc3c(N4CC[C@@H](NC(=O)C(F)(F)c5ccccc5)C4)cc(C)nn23)cc1OC`, the Parent compound remaining in data set [1] is 6%. In data set [2], the Stability is recorded as 20%. Also, the remaining at 1 h, 1 µM in data set [3] and in data set [4] was > 95% throughout.
`COc1ccc(-c2c(C)nc3c(N4CC[C@@H](NC(=O)OC5CCCCC5)C4)cc(C)nn23)cc1OC`: the remaining at 1 h, 1 µM in data set [3] and in data set [4] was > 95% each time.
Consider `COc1ccc(-c2c(C)nc3c(N4CC[C@@H](NS(=O)(=O)c5ccc(C#N)cc5)C4)cc(C)nn23)cc1OC`, for which the remaining at 1 h, 1 µM in data set [3] and in data set [4] was > 95% each time.
For the compound `CCN(CCNC(C)=O)c1cc(C)nn2c(-c3ccc(OC)c(OC)c3)c(C)nc12`, the remaining at 1 h, 1 µM in data set [3] and in data set [4] was > 95% in each case.
For the compound `COc1ccc(-c2c(C)nc3c(N4CC[C@@H](NC(=O)[C@@H](OC)c5ccccc5)C4)cc(C)nn23)cc1OC`, the remaining at 1 h, 1 µM in data set [3] and in data set [4] was > 95% in each case.
For the compound `CC(=O)N[C@@H]1CCN(c2cc(C)nn3c(-c4ccc(C#N)cc4)c(C)nc23)C1`, the remaining at 1 h, 1 µM in data set [3] and in data set [4] was > 95% each time.
For `COc1ccc(-c2c(C)nc3c(N4CC[C@@H](NC(=O)Oc5ccc6ccccc6c5)C4)cc(C)nn23)cc1OC`, the remaining at 1 h, 1 µM in data set [3] and in data set [4] was > 95% throughout.
In the case of `COc1ccc(-c2c(C)nc3c(N4CC[C@@H](NS(=O)(=O)C(C)C)C4)cc(C)nn23)cc1OC`, the remaining at 1 h, 1 µM in data set [3] and in data set [4] was > 95% each time.
On to `COc1ccc(-c2c(C)nc3c(N4CC[C@@H](NC(C)=O)C4)cc(C)nn23)cc1F`, for which the remaining at 1 h, 1 µM in data set [3] and in data set [4] was > 95% throughout.
With `COc1ccc(-c2c(C)nc3c(N4CC[C@@H](N5CCOCC5)C4)cc(C)nn23)cc1OC`, the remaining at 1 h, 1 µM in data set [3] and in data set [4] was > 95% in each case.
`COc1ccc(-c2c(C)nc3c(N4CC[C@@H](NC(C)=O)C4)cc(Cl)nn23)cc1OC`: the remaining at 1 h, 1 µM in data set [3] and in data set [4] was > 95% throughout.
Turning to `COc1ccc(-c2c(C)nc3c(N4CC[C@@H](NS(C)(=O)=O)C4)cc(C)nn23)cc1OC`, the remaining at 1 h, 1 µM in data set [3] and in data set [4] was > 95% each time.
Regarding `CC(=O)N[C@@H]1CCN(c2cc(C)nn3cc(C)nc23)C1`, the remaining at 1 h, 1 µM in data set [3] and in data set [4] was > 95% each time.
Take `COc1ccc(-c2c(C)nc3c(N4CC[C@@H](NC(C)=O)C4)ccnn23)cc1OC`: the remaining at 1 h, 1 µM in data set [3] and in data set [4] was > 95% in each case.
For `CC(=O)N[C@@H]1CCN(c2cc(C)nn3c(-c4ccc(C(F)(F)F)cc4)c(C)nc23)C1`, the remaining at 1 h, 1 µM in data set [3] and in data set [4] was > 95% throughout.
